Source: PubChem (several laboratories)
M1 ag – M1 muscarinic receptor agonism | AID 626 | B-score at 10 µM | CHO-M1 cells, Fluo-4 calcium fluorescence, agonist mode; hits give high values | 64,000 tested, 3% active;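 active = fluorescence rise, raw or as B-score row- and column-corrected plate score, outside the 99.7% band of its plate's samples, either direction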
HEK293 NFkB inh – lowers PMA/ionomycin-induced NF-kB signal in HEK293 cells; 62,000 tested, 0.21% active; inhibition, % at 3 µM; HEK-293 NF-kB luciferase reporter, luminescence;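 active = inhibition above the mean of all tested compounds plus 3 SD, cut at about 40% in these data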;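 note: 0% = stimulated DMSO wells and 100% = 10 µM reference inhibitor 5653914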
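Reagent: PMA plus ionomycin mix as NF-kB-activating stimulus. Assay system: NF-kB luciferase reporter HEK-293 cells. Technique: luminescence from luciferase substrate reagent. Incubation: 1 h compound pre-incubation, 16 h PMA/ionomycin at 37 °C. Benchmarks: DMSO only as uninhibited control, 10 µM reference inhibitor as full inhibition. Repeats: tested once.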
Jurkat tox 60K – cytotoxicity toward Jurkat cells. inhibition, % at 4 µM. Jurkat E6.1 viability, ATP luminescence, 48 h. 56,000 tested, 1.2% active;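 active = inhibition above the mean inhibition of all tested compounds plus 3 SD, cut at about 28% in these data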
M1 antagonist – M1 muscarinic receptor (rat) antagonism; P08482; CHO-M1 cells, Fluo-4 calcium, ACh EC80 antagonist mode; hits give low values; B-score at 10 µM; 64,000 tested, 3.4% active;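 active = calcium fluorescence response, raw or row-and-column corrected B-score, differing from the plate sample mean either way at a set confidence level, mostly lower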
D1 allo mod – allosteric modulators of human D1 dopamine receptor | P21728 | HEK293 D1, CRE-luciferase, dopamine EC30 potentiation; actives deviate in either direction | B-score at 10 µM | 58,000 tested, 5.9% active;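 active = luminescence count or its row- and column-corrected plate score outside the 99.7% band of the plate's sample wells, on either side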
hDAT+cocaine – modulates human dopamine transporter uptake under cocaine; B-score at 10 µM; 110,000 tested, 1.3% active; LLC-PK1 hDAT cells, [14C]-dopamine uptake with cocaine IC80; actives deviate in either direction; Q01959;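 active = Z score or B-score, a plate-position-corrected score, falls beyond the plate's 99.7% confidence bounds, in either direction; inactive = both scores lie inside the 99.7% bounds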;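 note: scored against the spread of the other compound wells on the same plate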
Target sequence (Q01959 whole entry, looked up): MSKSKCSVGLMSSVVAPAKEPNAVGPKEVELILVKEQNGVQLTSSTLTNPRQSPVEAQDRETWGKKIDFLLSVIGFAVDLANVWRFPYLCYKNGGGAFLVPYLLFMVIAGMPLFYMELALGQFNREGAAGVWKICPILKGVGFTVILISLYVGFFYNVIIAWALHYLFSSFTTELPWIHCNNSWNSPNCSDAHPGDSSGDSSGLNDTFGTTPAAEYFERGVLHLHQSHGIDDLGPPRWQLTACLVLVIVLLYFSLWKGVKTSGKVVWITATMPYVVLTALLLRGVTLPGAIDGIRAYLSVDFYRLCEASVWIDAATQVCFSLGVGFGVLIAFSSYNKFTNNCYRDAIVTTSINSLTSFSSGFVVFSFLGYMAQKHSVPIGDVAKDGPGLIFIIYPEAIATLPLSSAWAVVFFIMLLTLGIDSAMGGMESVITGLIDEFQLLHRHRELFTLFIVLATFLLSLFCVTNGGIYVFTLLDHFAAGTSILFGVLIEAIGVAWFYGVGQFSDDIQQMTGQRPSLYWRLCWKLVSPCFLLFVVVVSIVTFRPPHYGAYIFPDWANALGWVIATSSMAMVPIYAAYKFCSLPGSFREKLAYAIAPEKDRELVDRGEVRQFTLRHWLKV
* hit, by the source's call; nt = not tested or not shown. Only some compounds are listed: those with a hit (about 7.6% of all), similar ones and a draw of the others.

SMILES	M1 ag	HEK293 NFkB inh	Jurkat tox 60K	M1 antagonist	D1 allo mod	hDAT+cocaine
CN(C)CC(C(=O)c1ccccc1)c1ccccc1 (stereo not drawn)	0.65	32	101*	-1.6	-1.3	-0.58
Oc1[nH]c2ccccc2c1C=Nc1ccc2c(c1)OCO2	-0.49	-52	-5	-0.17	-4.4*	-0.42
Cc1c(N2C(=O)/C(=C/c3ccccc3)SC2=S)c(=O)n(-c2ccccc2)n1C	nt	nt	nt	nt	nt	2.6*
CCC(C)(C)n1nnnc1C(c1ccc(OC)c(OC)c1)N1CCN(c2ccc(OC)cc2)CC1 (stereo not drawn)	-1	15	-6	-0.22	2	-0.18
CN1C(C(=O)NCc2cccc(C(F)(F)F)c2)CC2Cn3c(nc4cc5ccccc5cc43)C21 (stereo not drawn)	nt	nt	nt	nt	nt	1.5*
COc1cc2[nH]c(=O)n(CCC(=O)N3CCN(c4cccc(C)c4C)CC3)c(=O)c2cc1OC	-0.43	18	nt	1.1	-0.66	1.3
O=C(c1cccc(N2C(=O)C3CC=CCC3C2=O)c1)N1CCCCCC1 (stereo not drawn)	-0.67	16	0	0.011	0.2	-8.8*
C=CCOC(=O)C(C#N)c1nc2ccccc2nc1N1CCN(c2ccccc2OCC)CC1 (stereo not drawn)	-0.65	nt	nt	-0.011	3.1	nt
C=CCn1c(COc2ccc(CC)cc2)nnc1SCC(=O)N(C)C1CCS(=O)(=O)C1 (stereo not drawn)	0.18	5	9	0.53	-0.042	-0.0012
COc1ccc(C(CNC(=O)c2ccc3c(c2)C(=O)N(CCC(C)C)C3=O)N2CCOCC2)cc1 (stereo not drawn)	0.0052	9	-4	-2.1	0.012	1.3
COC(=O)c1[nH]c2c(c1C)C(=O)CC(c1cccs1)C2 (stereo not drawn)	0.14	32	97*	0.12	0.19	-0.69
CN(C1CCCCC1)S(=O)(=O)c1ccc(NC(=O)C2CCCCC2C(=O)O)cc1 (stereo not drawn)	1.1	12	2	0.88	nt	1.6
COc1ccc(CNC(=O)c2c(C)nc3ccccn23)cc1	nt	nt	nt	nt	nt	-0.55
Cc1cc(C)c2nc(N3CCC(C(=O)N4CCN(C(=O)c5ccco5)CC4)CC3)sc2c1	nt	nt	nt	nt	nt	3.7*
C/C(N)=C(/C#N)C(=O)CSc1nnnn1-c1ccc(C)cc1C	0.56	9	30*	0.68	-0.98	-0.7
Cc1ccc(-c2nc(CSCC(=O)N3CCOCC3)c(C)o2)cc1	-0.92	11	6	-0.0077	1.2	1.2
CC(NC(=O)CN1CCCC1)C12CC3CC(CC(C3)C1)C2 (stereo not drawn)	nt	nt	nt	nt	nt	-5.6*
O=C(NC(NC(=S)Nc1ccccc1C(=O)O)C(Cl)(Cl)Cl)c1cccc([N+](=O)[O-])c1 (stereo not drawn)	nt	nt	nt	nt	nt	-7.4*
CC1(C(=O)NCCN2CCOCC2)C=CCN1C(=O)c1ccccc1 (stereo not drawn)	nt	nt	nt	nt	nt	-1.6
Cc1ccc(C(=O)Nc2cccc(C(=O)NCc3ccccc3)c2)o1	3.1*	10	3	-0.41	-1.2	2.4
CCOC(=O)N1CCC(NC(=O)CCS(=O)(=O)c2ccc3c(c2)CCN3C(=O)CC)CC1	0.4	1	-5	-0.72	0.39	0.14
Cn1c(=O)c2c(SCC(=O)N3CCN(c4ccccc4)CC3)nc(C3CC3)nc2n(C)c1=O	4.8*	15	-16	-2.3*	-3.6	-0.56
O=C(CSCc1ccccc1)N1CCN(Cc2ccc3c(c2)OCO3)CC1	0.95	1	2	-0.64	-0.65	0.68
O=C(CCC1CCCCC1=O)c1ccccc1 (stereo not drawn)	-0.18	15	-15	-0.49	-0.35	0.8
Cc1cc(C)n(-c2nc3c(c(=O)n(Cc4ccc(Cl)c(Cl)c4)c(=O)n3C)n2C)n1	0.34	14	0	0.067	-0.24	nt
SMILES	M1 ag	HEK293 NFkB inh	Jurkat tox 60K	M1 antagonist	D1 allo mod	hDAT+cocaine
CCCOc1ccc(N2C(=O)CC(N3CCN(S(=O)(=O)c4ccccc4)CC3)C2=O)cc1 (stereo not drawn)	nt	nt	nt	nt	nt	0.64
CCc1sc(C(=O)NCc2cc(C)n(C)n2)cc1Br	-5.1*	15	16	-0.038	-0.24	-0.068
Cc1cccc(Cn2c(=O)n(CCCC(=O)NCc3ccco3)c(=O)c3ccccc32)c1	0.92	16	71*	0.036	0.85	nt
CCCCSc1nc2c(cnn2-c2ccc(Cl)cc2)c(=O)[nH]1	5.6*	32	4	0.25	-0.39	-0.54
O=C(NN1C(=O)c2ccccc2NC1c1ccccc1OCc1ccccc1)c1ccncc1 (stereo not drawn)	nt	nt	nt	nt	nt	-0.0095
O=C(CCS(=O)(=O)c1ccc(Cl)cc1)N1CCN(S(=O)(=O)c2cccs2)CC1	-0.16	14	9	-0.77	-0.48	nt
COc1ccc(OCCC(=O)Nc2cc(C)on2)cc1	-0.03	4	0	0.68	-0.06	0.2
CC1Cc2ccccc2N1C(=O)CSCC(=O)O (stereo not drawn)	0.42	8	9	0.2	-0.28	0.64*
Cc1nc2c(-c3ccc(F)cc3)c(C)nn2c(C)c1CCC(=O)NC(C)CCc1ccco1 (stereo not drawn)	0.64	12	1	0.71	-3.3*	1.2
CSCC[C@H](NC(=O)OC(C)(C)C)c1nnc(SCC(=O)Nc2c(C)cccc2C)o1	1	9	2	2*	-0.99	-0.54
CCCCOC(=O)CSc1nnc(N)s1	-0.15	-8	-4	0.14	-0.12	-2.4*
O=C(Nc1nc(-c2ccccc2)cs1)C1COc2ccccc2O1 (stereo not drawn)	nt	nt	nt	nt	nt	-0.55
COc1ccc(N2CCN(C(=O)COc3ccccc3)CC2)cc1	-1.1	4	-6	0.26	0.43	1.9*
CCOc1ccccc1NC(=O)N1CCC(n2nnc3cc(C)ccc32)CC1	1.8	28	8	-0.36	nt	2.4*
CCN(CCO)C(=O)C(c1ccccc1)c1ccccc1	nt	nt	nt	nt	nt	-0.47
COc1cccc(-c2cc(C(=O)Nc3cnn(Cc4ccccc4C)c3)no2)c1	-0.38	17	6	-0.66	-0.36	nt
CN(C)c1ccc(C=Nc2cnn(C)c2C(N)=O)cc1	2	nt	nt	-0.86	nt	1.8*
CCNC(=S)Nc1ccc(Oc2ccccc2)cc1	nt	nt	nt	nt	nt	-2.7*
CSc1nsc(SCC(=O)Nc2ccc(C(C)=O)cc2)n1	nt	nt	nt	nt	nt	-0.14
Nc1ccc(N2CCCCCC2)cc1	-0.064	10	37*	1.1	0.11	-0.34
COC(=O)c1ccc(Oc2nc(C)cc(Oc3ccccc3)n2)cc1	0.35	9	-14	-0.18	0.37	1.3
Cc1ccc2nc(NCCCN3CCOCC3)c(C=NCCCN3CCOCC3)c(=O)n2c1	-1.7	8	2	0.5	0.64	0.11
CN(C)S(=O)(=O)c1cccc(C(=O)NCCc2ccccc2)c1	-0.32	-27	7	0.46	-2.5	-0.0051
CCOC(=O)c1cnc2ccc(C(=O)OC)cc2c1NCc1ccco1	-0.22	-18	1	-0.28	1.8	-0.065
COCCCN1C(=O)c2[nH]nc(-c3ccccc3O)c2C1c1cccc(Cl)c1 (stereo not drawn)	0.46	7	90*	0.15	1.2	1.7
COc1ccc(C2C(C#N)=C(C)NC3=C2C(=O)c2ccccc23)cc1 (stereo not drawn)	-0.72	nt	nt	-0.82	nt	-0.38
Cc1ccnc(NC(=O)c2cccc(NS(=O)(=O)c3ccccc3C)c2)c1	nt	nt	nt	nt	nt	0.47*
CCCc1[nH][nH]c(=O)c1C(c1ccccc1)C(C#N)C#N (stereo not drawn)	0.024	12	nt	1.2*	0.0073	-0.22
Nc1nncn1C(=O)c1cccs1	0.41	16	-6	-0.18	-0.28	2.8*
